Test results published in ChEMBL document CHEMBL4152263, “Novel anticancer hybrids from diazen-1-ium-1,2-diolate nitric oxide donor and ROS inducer plumbagin: Design, synthesis and biological evaluations” (Eur J Med Chem, 2018).
Activity calls are given as the source filed them. The calls are words filed in the database; no cut-off is given here.

Tests used:
HepG2 [1] = assay: Cytotoxicity against human HepG2 cells assessed as growth inhibition at 10 uM after 48 hrs by MTT assay relative to control; format: functional; conditions: HepG2, 48 h, read-out: GI
Outline: (§1)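 Single-concentration MTT screen. Cells were seeded, allowed to adhere for 24 h, and exposed to compound for 48 h. MTT (5 mg/mL) was added for the last 4 h, then DMSO, with absorbance read at 570 nm. Result is inhibition rate (%) at the stated concentration; mean of three independent experiments.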

MDA-MB-231 [2] = assay: Cytotoxicity against human MDA-MB-231 cells assessed as growth inhibition at 10 uM after 48 hrs by MTT assay relative to control; format: functional; conditions: MDA-MB-231, 48 h, read-out: GI; outline: as §1
A549 [3] = assay: Cytotoxicity against human A549 cells assessed as growth inhibition at 10 uM after 48 hrs by MTT assay relative to control; format: functional; conditions: A549, 48 h, read-out: GI; outline: as §1
WRL68 = assay: Cytotoxicity against human WRL68 cells assessed as growth inhibition after 48 hrs by MTT assay; format: cell-based; conditions: WRL68, 48 h
Outline: (§2)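 Cells seeded at 5.0 × 10^4/ml and left 24 h to adhere, then exposed to a range of test-compound concentrations for 44 h. MTT (5 mg/mL) was added for a further 4 h at 37 °C. Supernatant was removed, DMSO added, and OD read at 570 nm. IC50 after 48 h total exposure; mean ± SD, n = 3.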

HepG2 [4] = assay: Cytotoxicity against human HepG2 cells assessed as growth inhibition after 48 hrs by MTT assay; format: functional, cell-based; conditions: HepG2, 48 h; outline: as §2
MDA-MB-231 [5] = assay: Cytotoxicity against human MDA-MB-231 cells assessed as growth inhibition after 48 hrs by MTT assay; format: functional, cell-based; conditions: MDA-MB-231, 48 h; outline: as §2
HK-2 = assay: Cytotoxicity against human HK2 cells assessed as growth inhibition after 48 hrs by MTT assay; format: cell-based; conditions: HK-2, 48 h; outline: as §2
A549 [6] = assay: Cytotoxicity against human A549 cells assessed as growth inhibition after 48 hrs by MTT assay; format: functional, cell-based; conditions: A549, 48 h; outline: as §2
HCT-116 = assay: Cytotoxicity against human HCT116 cells assessed as growth inhibition after 48 hrs by MTT assay; format: functional, cell-based; conditions: HCT-116, 48 h; outline: as §2
A549 [7] = assay: Induction of apoptosis in human A549 cells assessed as increase in late apoptotic cells after 24 hrs by FITC-annexin V/propidium iodide staining-based flow cytometric analysis; format: functional, cell-based
A549 [8] = assay: Induction of reactive oxygen species formation in human A549 cells at 5 uM after 24 hrs by DCFH-DA probe-based flow cytometric analysis relative to control; format: functional
A549 [9] = assay: Induction of apoptosis in human A549 cells assessed as late apoptotic cells at 1 uM after 24 hrs by FITC-annexin V/propidium iodide staining-based flow cytometric analysis (reference value: 0.36%); format: functional
A549 [10] = assay: Induction of apoptosis in human A549 cells assessed as early apoptotic cells at 4 uM after 24 hrs by FITC-annexin V/propidium iodide staining-based flow cytometric analysis (reference value: 1.87%); format: functional
A549 [11] = assay: Induction of apoptosis in human A549 cells assessed as late apoptotic cells at 2 uM after 24 hrs by FITC-annexin V/propidium iodide staining-based flow cytometric analysis (reference value: 0.36%); format: functional
A549 [12] = assay: Induction of apoptosis in human A549 cells assessed as early apoptotic cells at 1 uM after 24 hrs by FITC-annexin V/propidium iodide staining-based flow cytometric analysis (reference value: 1.87%); format: functional
A549 [13] = assay: Induction of apoptosis in human A549 cells assessed as necrotic cells at 2 uM after 24 hrs by FITC-annexin V/propidium iodide staining-based flow cytometric analysis (reference value: 0.055%); format: functional
A549 [14] = assay: Induction of apoptosis in human A549 cells assessed as viable cells at 4 uM after 24 hrs by FITC-annexin V/propidium iodide staining-based flow cytometric analysis (reference value: 97.7%); format: functional; conditions: A549, 24 h, read-out: Activity
A549 [15] = assay: Induction of apoptosis in human A549 cells assessed as necrotic cells at 1 uM after 24 hrs by FITC-annexin V/propidium iodide staining-based flow cytometric analysis (reference value: 0.055%); format: functional
[16] = Drug metabolism in human A549 cells assessed as nitric oxide production at 5 uM after 24 hrs by Griess assay; format: ADME, cell-based; conditions: a549, 24 h
Outline: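 A549 cells were plated at 5.0 × 10^4/ml and treated in triplicate with compound at 5 μM for varying times up to 24 h. NO release was quantified as nitrite plus nitrate by Griess assay (commercial kit); mean ± SD, n = 3.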

A549 [17] = assay: Induction of apoptosis in human A549 cells assessed as viable cells at 1 uM after 24 hrs by FITC-annexin V/propidium iodide staining-based flow cytometric analysis (reference value: 97.7%); format: functional; conditions: A549, 24 h, read-out: Activity
A549 [18] = assay: Induction of apoptosis in human A549 cells assessed as necrotic cells at 4 uM after 24 hrs by FITC-annexin V/propidium iodide staining-based flow cytometric analysis (reference value: 0.055%); format: functional
A549 [19] = assay: Cytotoxicity against human A549 cells assessed as growth inhibition at 5 uM after 24 hrs in presence of nitric oxide scavenger carboxy-PTIO by MTT assay
A549 [20] = assay: Induction of apoptosis in human A549 cells assessed as late apoptotic cells at 4 uM after 24 hrs by FITC-annexin V/propidium iodide staining-based flow cytometric analysis (reference value: 0.36%); format: functional
A549 [21] = assay: Induction of apoptosis in human A549 cells assessed as viable cells at 2 uM after 24 hrs by FITC-annexin V/propidium iodide staining-based flow cytometric analysis (reference value: 97.7%); format: functional; conditions: A549, 24 h, read-out: Activity
[22] = Drug metabolism in human A549 cells assessed as nitric oxide production at 5 uM after 24 hrs in presence of nitric oxide scavenger carboxy-PTIO by Griess assay; format: ADME, cell-based; conditions: a549, 24 h
Outline: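 A549 cells were pre-incubated with the NO scavenger carboxy-PTIO (50 μM) for 1 h, then treated with compound (5 μM) for 24 h. Proliferation was read by MTT and NO by Griess assay (nitrite/nitrate); mean ± SD of three independent experiments.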

A549 [23] = assay: Induction of apoptosis in human A549 cells assessed as early apoptotic cells at 2 uM after 24 hrs by FITC-annexin V/propidium iodide staining-based flow cytometric analysis (reference value: 1.87%); format: functional
HepG2 [24] = assay: Cytotoxicity against human HepG2 cells assessed as growth inhibition at 20 uM after 48 hrs by MTT assay relative to control; format: functional; conditions: HepG2, 48 h, read-out: GI; outline: as §1
A549 [25] = assay: Cytotoxicity against human A549 cells assessed as growth inhibition at 20 uM after 48 hrs by MTT assay relative to control; format: functional; conditions: A549, 48 h, read-out: GI; outline: as §1
MDA-MB-231 [26] = assay: Cytotoxicity against human MDA-MB-231 cells assessed as growth inhibition at 20 uM after 48 hrs by MTT assay relative to control; format: functional; conditions: MDA-MB-231, 48 h, read-out: GI; outline: as §1
A549 [27] = assay: Cytotoxicity against human A549 cells assessed as growth inhibition at 40 uM after 48 hrs by MTT assay relative to control; format: functional; conditions: A549, 48 h, read-out: GI; outline: as §1
HepG2 [28] = assay: Cytotoxicity against human HepG2 cells assessed as growth inhibition at 40 uM after 48 hrs by MTT assay relative to control; format: functional; conditions: HepG2, 48 h, read-out: GI; outline: as §1
MDA-MB-231 [29] = assay: Cytotoxicity against human MDA-MB-231 cells assessed as growth inhibition at 40 uM after 48 hrs by MTT assay relative to control; format: functional; conditions: MDA-MB-231, 48 h, read-out: GI; outline: as §1

Row | Compound | inhibition of growth at 10 µM (HepG2 [1]) [%] | inhibition of growth at 10 µM (MDA-MB-231 [2]) [%] | inhibition of growth at 10 µM (A549 [3]) [%] | IC50 (WRL68) [µM] | IC50 (HepG2 [4]) [µM] | IC50 (MDA-MB-231 [5]) [µM] | IC50 (HK-2) [µM] | IC50 (A549 [6]) [µM] | IC50 (HCT-116) [µM] | further results
1 | CC1=C(CCCC(=O)OCCCCO/[N+]([O-])=N/N2CCOCC2)C(=O)c2c(O)cccc2C1=O | 32.2 | 30.6 | 38.2 | – | – | – | – | – | – | –
2 | CC1=C(CCC(=O)OCO/[N+]([O-])=N/N2CCCCC2)C(=O)c2c(O)cccc2C1=O | 35.1 | 40.1 | 45 | 28.2 | 14.4 | 11.7 | 27.7 | 10.8 | 20.2 | –
3 | CC1=C(CCC(=O)OCO/[N+]([O-])=N/N2CCOCC2)C(=O)c2c(O)cccc2C1=O | 31.3 | 37.2 | 40.3 | 19.3 | 16.5 | 13.5 | 24.6 | 12.3 | 15.6 | –
4 | CC1=C(CCCC(=O)OCO/[N+]([O-])=N/N2CCOCC2)C(=O)c2c(O)cccc2C1=O | 75.4 | 88.3 | 91.2 | > 40 | 5.52 | 4.12 | 23.5 | 3.48 | 4.21 | Activity (A549 [7]): Dose-dependent effect; fold change (FC) (A549 [8]): 1.64; Activity (A549 [9]): 4.18%; Activity (A549 [10]): 6.93%; Activity (A549 [11]): 10.1%; Activity (A549 [12]): 2.09%; Activity (A549 [13]): 6.53%; viability at 4 µM (A549 [14]): 45.4%; Activity (A549 [15]): 1.56%; Drug metabolism [16]: Metabolite_Detected; viability at 1 µM (A549 [17]): 92.2%; Activity (A549 [18]): 17.3%; growth inhibition (GI) (A549 [19]): inactive; Activity (A549 [20]): 30.3%; viability at 2 µM (A549 [21]): 79.6%; Drug metabolism [22]: Metabolite_Notdetected; Activity (A549 [23]): 3.74%
5 | [O-]/[N+](=N\OCCl)N1CCOCC1 | 16.4 | 13.3 | 19.1 | – | – | – | – | – | – | –
6 | CC1=C(CCC(=O)OCCO/[N+]([O-])=N/N2CCOCC2)C(=O)c2c(O)cccc2C1=O | 32.5 | 35.7 | 30.3 | – | – | – | – | – | – | –
7 | CC1=C(CCCC(=O)OCCO/[N+]([O-])=N/N2CCOCC2)C(=O)c2c(O)cccc2C1=O | 25 | 26.2 | 23.7 | – | – | – | – | – | – | –
8 | CC1=C(CCC(=O)OCCCO/[N+]([O-])=N/N2CCOCC2)C(=O)c2c(O)cccc2C1=O | 28 | 28.6 | 26.9 | – | – | – | – | – | – | –
9 | [O-]/[N+](=N\OCCl)N1CCCCC1 | 17.6 | 11.4 | 10.8 | – | – | – | – | – | – | –
10 | CC1=C(CCCC(=O)OCCCO/[N+]([O-])=N/N2CCOCC2)C(=O)c2c(O)cccc2C1=O | 8.2 | 9.5 | 11.3 | – | – | – | – | – | – | –
11 | CC1=C(CCCC(=O)OCO/[N+]([O-])=N/N2CCCCC2)C(=O)c2c(O)cccc2C1=O | 80.3 | 83.6 | 86.7 | > 40 | 6.68 | 4.92 | 17.7 | 4.27 | 5.26 | Drug metabolism [16]: Metabolite_Detected; growth inhibition (GI) (A549 [19]): inactive; Drug metabolism [22]: Metabolite_Notdetected
12 | CC1=C(CCCC(=O)OCO/[N+]([O-])=N/N2CCCC2)C(=O)c2c(O)cccc2C1=O | 69.7 | 70.8 | 65.6 | 16.6 | 7.12 | 6.97 | 18.1 | 9.24 | 9.32 | –
13 | CC1=C(CCC(=O)OCCCCO/[N+]([O-])=N/N2CCOCC2)C(=O)c2c(O)cccc2C1=O | 28.8 | 29.4 | 24.4 | – | – | – | – | – | – | –
14 | CC1=C(CCCC(=O)O)C(=O)c2c(O)cccc2C1=O | – | – | – | – | – | – | – | – | – | inhibition of growth at 20 µM (HepG2 [24]): 28.6%; inhibition of growth at 20 µM (A549 [25]): 8.5%; inhibition of growth at 20 µM (MDA-MB-231 [26]): 9.9%
15 | CC1=C(CCC(=O)OCO/[N+]([O-])=N/N2CCCC2)C(=O)c2c(O)cccc2C1=O | 29.8 | 31.6 | 32.9 | 19.5 | 17.8 | 15.2 | 25.6 | 16.4 | 17.2 | –
16 | CC1=CC(=O)c2c(O)cccc2C1=O [PLUMBAGIN] | 58.9 | 73.8 | 60.7 | 15.4 | 9.17 | 6.5 | 23.6 | 8.9 | 9.8 | fold change (FC) (A549 [8]): 1.34
17 | CC1=C(CCC(=O)O)C(=O)c2c(O)cccc2C1=O | – | – | – | – | – | – | – | – | – | inhibition of growth at 40 µM (A549 [27]): 12.3%; inhibition of growth at 40 µM (HepG2 [28]): 25.3%; inhibition of growth at 40 µM (MDA-MB-231 [29]): 8.7%
